Reference: ChEMBL document CHEMBL2202955, “Identification of Potent, Selective, Cell-Active Inhibitors of the Histone Lysine Methyltransferase EZH2” (ACS Med Chem Lett, 2012)
Activity calls are given as the source filed them. No cut-off for these calls is given here.

Columns and labels:
[1] = target: Histone-lysine N-methyltransferase, H3 lysine-79 specific (Homo sapiens, UniProt Q8TEK3); test: Inhibition of DOT1L using core histone as substrate preincubated for 10 mins followed by addition of [3H]SAM and incubated for 60 mins
Sequence of Histone-lysine N-methyltransferase, H3 lysine-79 specific (Q8TEK3 whole entry): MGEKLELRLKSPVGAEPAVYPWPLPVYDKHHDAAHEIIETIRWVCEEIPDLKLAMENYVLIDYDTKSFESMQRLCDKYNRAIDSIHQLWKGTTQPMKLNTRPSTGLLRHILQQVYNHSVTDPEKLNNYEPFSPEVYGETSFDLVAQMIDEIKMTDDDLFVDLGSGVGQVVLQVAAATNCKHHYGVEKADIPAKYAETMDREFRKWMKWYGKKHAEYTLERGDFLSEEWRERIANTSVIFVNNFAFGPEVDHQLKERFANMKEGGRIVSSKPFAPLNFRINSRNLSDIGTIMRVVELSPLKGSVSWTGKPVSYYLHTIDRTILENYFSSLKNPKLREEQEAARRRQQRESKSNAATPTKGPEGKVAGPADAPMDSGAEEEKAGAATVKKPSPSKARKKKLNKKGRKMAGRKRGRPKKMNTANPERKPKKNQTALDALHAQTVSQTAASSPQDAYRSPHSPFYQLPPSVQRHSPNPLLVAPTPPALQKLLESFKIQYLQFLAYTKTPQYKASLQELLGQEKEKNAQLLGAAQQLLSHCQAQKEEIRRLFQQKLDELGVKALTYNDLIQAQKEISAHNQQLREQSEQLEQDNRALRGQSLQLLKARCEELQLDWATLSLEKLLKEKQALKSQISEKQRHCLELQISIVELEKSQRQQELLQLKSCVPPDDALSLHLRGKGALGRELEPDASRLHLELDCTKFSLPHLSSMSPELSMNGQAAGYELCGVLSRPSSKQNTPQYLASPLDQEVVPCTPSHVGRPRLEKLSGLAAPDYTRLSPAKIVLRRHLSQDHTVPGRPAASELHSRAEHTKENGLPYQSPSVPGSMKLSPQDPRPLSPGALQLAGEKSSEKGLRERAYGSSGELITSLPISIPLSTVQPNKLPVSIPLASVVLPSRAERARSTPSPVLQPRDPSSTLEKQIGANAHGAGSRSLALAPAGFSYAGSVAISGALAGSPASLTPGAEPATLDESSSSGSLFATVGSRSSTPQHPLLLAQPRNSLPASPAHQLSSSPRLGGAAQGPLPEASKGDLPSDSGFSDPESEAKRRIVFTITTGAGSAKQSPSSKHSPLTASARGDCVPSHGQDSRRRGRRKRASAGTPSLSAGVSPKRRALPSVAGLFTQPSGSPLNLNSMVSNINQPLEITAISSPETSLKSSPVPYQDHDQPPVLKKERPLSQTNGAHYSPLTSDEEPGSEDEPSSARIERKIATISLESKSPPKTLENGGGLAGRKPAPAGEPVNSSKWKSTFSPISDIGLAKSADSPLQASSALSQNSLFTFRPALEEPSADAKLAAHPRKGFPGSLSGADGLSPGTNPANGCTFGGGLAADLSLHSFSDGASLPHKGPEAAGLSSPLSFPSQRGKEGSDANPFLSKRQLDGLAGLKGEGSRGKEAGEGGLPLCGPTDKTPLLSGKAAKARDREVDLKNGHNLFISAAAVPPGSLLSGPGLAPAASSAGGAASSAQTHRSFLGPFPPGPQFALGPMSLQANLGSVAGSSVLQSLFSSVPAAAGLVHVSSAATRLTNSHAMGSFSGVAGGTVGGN
Summary of the method: (§1)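 Panel of methyltransferases tested for selectivity. […] Values are the mean of at least two independent replicates.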

[2] = target: T1, Histone-lysine N-methyltransferase SETMAR (Homo sapiens, UniProt Q53H47); test: Inhibition of SETMAR using histone H3 as substrate preincubated for 10 mins followed by addition of [3H]SAM and incubated for 60 mins; summary of the method: as §1
T1 sequence (Q53H47 whole entry): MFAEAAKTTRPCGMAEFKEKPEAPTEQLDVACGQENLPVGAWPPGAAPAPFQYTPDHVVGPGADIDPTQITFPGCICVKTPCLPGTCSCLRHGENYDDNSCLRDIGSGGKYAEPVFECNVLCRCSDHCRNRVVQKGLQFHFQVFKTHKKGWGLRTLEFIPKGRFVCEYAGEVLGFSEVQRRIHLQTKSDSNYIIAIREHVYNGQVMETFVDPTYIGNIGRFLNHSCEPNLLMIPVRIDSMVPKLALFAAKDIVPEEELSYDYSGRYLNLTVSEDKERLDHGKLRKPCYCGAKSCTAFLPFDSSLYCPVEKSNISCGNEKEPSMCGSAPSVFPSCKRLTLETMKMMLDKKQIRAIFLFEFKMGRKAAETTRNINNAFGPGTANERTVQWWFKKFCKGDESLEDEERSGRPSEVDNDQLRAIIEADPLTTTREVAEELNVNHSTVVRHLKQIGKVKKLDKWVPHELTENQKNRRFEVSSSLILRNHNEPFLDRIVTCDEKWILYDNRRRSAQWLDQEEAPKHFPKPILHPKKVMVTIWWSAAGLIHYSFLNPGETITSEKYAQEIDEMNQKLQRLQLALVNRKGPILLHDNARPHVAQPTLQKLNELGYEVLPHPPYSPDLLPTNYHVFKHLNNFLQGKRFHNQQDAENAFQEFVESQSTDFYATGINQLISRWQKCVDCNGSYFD

[3] = target: DNA (cytosine-5)-methyltransferase 3B (Mus musculus, UniProt O88509); test: Inhibition of mouse DNMT3b1 using lambda DNA as substrate preincubated for 10 mins followed by addition of [3H]SAM and incubated for 60 mins; summary of the method: as §1
[4] = target: T2, Histone-lysine N-methyltransferase SUV39H1 (Homo sapiens, UniProt O43463); test: Inhibition of SUV39H1 using histone H3 as substrate preincubated for 10 mins followed by addition of [3H]SAM and incubated for 60 mins; summary of the method: as §1
T2 sequence (O43463 whole entry): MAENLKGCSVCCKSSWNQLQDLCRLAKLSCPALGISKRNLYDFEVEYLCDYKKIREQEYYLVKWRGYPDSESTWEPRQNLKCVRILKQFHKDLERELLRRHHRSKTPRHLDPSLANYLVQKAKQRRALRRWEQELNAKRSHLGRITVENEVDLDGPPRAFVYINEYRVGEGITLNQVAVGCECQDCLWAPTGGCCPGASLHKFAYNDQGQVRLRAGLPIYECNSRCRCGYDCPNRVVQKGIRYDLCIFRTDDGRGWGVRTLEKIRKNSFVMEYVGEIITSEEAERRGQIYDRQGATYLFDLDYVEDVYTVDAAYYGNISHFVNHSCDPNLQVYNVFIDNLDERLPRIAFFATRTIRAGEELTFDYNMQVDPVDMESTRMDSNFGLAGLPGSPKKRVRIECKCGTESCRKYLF

[5] = target: EZH2/SUZ12/EED/RBBP7/RBBP4; test: Inhibition of PRC2 complex of FLAG-EZH2, EED, SUZ12, AEBP2 and RbAp48 using histone H3 peptide (21 to 44) as substrate and [3H]SAM after 30 mins; format: protein-complex assay; conditions: read-out: Ki(app)
[6] = target: T3, Histone-lysine N-methyltransferase SETD7 (Homo sapiens, UniProt Q8WTS6); test: Inhibition of SET7 using histone H3 as substrate preincubated for 10 mins followed by addition of [3H]SAM and incubated for 60 mins; summary of the method: as §1
T3 sequence (Q8WTS6 whole entry): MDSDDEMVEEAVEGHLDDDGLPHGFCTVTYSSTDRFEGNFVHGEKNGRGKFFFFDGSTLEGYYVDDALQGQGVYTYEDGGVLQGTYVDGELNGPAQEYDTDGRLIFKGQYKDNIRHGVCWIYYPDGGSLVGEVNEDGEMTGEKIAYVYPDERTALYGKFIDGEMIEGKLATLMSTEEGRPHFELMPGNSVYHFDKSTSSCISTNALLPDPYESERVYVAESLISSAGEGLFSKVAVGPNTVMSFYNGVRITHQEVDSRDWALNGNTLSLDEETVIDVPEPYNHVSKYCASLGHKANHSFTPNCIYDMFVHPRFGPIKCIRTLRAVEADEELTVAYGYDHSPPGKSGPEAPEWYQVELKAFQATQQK

[7] = target: T4, Histone-lysine N-methyltransferase EZH2 (Homo sapiens, UniProt Q15910); test: Inhibition of EZH2-mediated nuclear H3K27 methylation in human HCC1806 cells at >1000 nM after 72 hrs by immunofluorescence analysis; format: cell-based
T4 sequence (Q15910 whole entry, looked up): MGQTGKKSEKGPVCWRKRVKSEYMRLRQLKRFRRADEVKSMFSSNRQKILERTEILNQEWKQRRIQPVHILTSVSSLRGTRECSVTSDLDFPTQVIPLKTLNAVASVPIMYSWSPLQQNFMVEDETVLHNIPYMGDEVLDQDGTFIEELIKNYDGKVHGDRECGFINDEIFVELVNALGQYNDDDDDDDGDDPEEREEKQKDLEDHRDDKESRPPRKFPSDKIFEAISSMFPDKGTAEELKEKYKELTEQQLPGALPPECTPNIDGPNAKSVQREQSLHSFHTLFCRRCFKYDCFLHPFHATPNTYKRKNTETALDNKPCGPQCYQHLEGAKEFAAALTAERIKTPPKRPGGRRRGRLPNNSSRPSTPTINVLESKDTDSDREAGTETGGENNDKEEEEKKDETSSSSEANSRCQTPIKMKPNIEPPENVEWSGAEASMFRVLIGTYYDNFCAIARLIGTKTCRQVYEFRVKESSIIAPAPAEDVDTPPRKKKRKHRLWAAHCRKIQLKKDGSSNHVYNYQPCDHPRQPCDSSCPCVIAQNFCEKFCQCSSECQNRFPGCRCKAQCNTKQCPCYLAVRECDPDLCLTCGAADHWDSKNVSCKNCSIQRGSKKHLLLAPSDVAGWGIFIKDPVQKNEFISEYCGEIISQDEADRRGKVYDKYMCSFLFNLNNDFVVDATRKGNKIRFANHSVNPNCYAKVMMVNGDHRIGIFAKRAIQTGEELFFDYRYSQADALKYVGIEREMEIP
Summary of the method: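 HCC1806 breast cancer cells were exposed to compound for 72 h. Nuclear H3K27me3 was quantified by an immunofluorescence imaging assay and normalized to total H3. […] Values are the mean of at least three independent replicates.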

[8] = target: T4, Histone-lysine N-methyltransferase EZH2; test: Inhibition of EZH2-mediated proliferation of human ZR-75-1 cells after 6 days by chemiluminescence analysis; format: cell-based
[9] = target: T4, Histone-lysine N-methyltransferase EZH2; test: Inhibition of EZH2-mediated proliferation of human PC3 cells after 6 days by chemiluminescence analysis; format: cell-based; conditions: PC-3
[10] = target: T4, Histone-lysine N-methyltransferase EZH2; test: Inhibition of EZH2-mediated proliferation of human DU145 cells after 6 days by chemiluminescence analysis; format: cell-based; conditions: DU-145
[11] = target: T4, Histone-lysine N-methyltransferase EZH2; test: Inhibition of EZH2-mediated proliferation of human SKBR3 cells after 6 days by chemiluminescence analysis; format: cell-based; conditions: SK-BR-3
[12] = target: T4, Histone-lysine N-methyltransferase EZH2; test: Inhibition of EZH2-mediated proliferation of human […] cells after 6 days by chemiluminescence analysis; format: cell-based
[13] = target: Histone-lysine N-methyltransferase 2B (Homo sapiens, UniProt Q9UMN6); test: Inhibition of MLL4 using core histone as substrate preincubated for 10 mins followed by addition of [3H]SAM and incubated for 60 mins; summary of the method: as §1
Sequence of Histone-lysine N-methyltransferase 2B (Q9UMN6 whole entry): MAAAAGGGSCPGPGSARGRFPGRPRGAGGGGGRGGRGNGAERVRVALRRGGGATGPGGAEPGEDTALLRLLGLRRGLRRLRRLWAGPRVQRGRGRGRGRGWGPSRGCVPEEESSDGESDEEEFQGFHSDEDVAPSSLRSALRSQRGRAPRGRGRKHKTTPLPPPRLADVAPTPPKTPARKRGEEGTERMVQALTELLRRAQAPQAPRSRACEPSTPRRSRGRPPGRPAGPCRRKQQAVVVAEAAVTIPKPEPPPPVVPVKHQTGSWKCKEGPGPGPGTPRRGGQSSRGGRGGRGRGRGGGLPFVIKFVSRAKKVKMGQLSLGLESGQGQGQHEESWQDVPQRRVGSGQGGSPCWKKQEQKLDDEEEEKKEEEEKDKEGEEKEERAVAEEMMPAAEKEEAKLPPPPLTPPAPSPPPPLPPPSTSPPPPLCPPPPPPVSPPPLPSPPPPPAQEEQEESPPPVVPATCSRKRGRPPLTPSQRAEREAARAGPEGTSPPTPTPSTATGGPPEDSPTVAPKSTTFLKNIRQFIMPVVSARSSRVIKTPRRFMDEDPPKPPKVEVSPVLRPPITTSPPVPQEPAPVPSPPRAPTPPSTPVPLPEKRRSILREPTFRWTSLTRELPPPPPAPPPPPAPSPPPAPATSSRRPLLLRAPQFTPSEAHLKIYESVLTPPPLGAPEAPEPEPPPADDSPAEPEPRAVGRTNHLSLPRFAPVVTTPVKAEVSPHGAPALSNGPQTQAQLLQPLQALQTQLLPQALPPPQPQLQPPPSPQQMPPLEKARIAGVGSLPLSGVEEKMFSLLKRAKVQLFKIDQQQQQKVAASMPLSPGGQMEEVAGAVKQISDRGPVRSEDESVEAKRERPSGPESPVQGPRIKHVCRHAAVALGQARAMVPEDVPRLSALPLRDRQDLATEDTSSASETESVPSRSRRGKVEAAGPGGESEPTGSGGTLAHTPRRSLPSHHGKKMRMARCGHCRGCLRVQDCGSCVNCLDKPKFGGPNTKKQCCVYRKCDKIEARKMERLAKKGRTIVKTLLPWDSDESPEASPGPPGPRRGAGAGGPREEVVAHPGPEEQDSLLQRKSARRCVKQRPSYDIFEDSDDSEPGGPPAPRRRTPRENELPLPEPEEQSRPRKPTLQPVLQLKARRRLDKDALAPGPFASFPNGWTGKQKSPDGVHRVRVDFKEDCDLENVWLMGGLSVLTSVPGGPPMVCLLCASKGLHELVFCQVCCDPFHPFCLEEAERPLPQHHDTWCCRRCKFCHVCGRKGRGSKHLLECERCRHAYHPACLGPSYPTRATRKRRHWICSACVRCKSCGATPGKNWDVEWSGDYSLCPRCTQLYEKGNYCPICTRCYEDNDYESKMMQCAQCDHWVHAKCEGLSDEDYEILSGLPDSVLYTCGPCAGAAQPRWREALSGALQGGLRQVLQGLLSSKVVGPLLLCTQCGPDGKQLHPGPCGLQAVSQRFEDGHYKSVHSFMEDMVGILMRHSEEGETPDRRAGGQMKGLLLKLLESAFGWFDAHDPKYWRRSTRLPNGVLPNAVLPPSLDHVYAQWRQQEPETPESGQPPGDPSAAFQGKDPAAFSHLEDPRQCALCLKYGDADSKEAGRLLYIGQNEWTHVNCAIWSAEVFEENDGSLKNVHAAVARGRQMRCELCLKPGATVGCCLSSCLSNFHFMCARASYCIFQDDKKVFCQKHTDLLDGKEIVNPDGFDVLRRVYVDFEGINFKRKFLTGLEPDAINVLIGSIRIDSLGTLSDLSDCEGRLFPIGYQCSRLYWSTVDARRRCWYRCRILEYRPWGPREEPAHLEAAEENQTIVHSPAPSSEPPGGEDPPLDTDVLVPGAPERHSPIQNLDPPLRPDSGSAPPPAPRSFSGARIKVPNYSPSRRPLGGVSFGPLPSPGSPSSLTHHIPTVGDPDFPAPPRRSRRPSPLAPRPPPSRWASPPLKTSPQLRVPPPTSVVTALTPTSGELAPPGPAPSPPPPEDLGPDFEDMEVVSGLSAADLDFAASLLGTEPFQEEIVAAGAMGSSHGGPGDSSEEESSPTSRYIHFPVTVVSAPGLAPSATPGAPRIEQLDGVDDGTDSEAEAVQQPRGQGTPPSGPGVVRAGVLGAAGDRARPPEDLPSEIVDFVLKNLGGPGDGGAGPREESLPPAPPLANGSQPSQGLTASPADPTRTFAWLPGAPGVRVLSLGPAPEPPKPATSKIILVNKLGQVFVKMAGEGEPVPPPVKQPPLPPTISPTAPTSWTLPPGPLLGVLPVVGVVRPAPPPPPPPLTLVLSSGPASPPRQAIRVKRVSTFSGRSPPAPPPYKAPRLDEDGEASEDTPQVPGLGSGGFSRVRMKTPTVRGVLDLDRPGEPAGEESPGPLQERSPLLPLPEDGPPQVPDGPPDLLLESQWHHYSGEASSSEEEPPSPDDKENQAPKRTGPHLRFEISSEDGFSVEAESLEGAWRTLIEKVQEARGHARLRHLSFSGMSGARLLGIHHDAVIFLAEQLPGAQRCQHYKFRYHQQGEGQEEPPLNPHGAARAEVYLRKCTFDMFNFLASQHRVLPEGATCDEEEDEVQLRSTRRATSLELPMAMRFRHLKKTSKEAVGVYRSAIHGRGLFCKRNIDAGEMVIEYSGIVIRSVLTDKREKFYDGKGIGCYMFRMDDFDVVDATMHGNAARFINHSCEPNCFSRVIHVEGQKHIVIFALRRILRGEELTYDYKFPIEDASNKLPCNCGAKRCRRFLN

[14] = target: Histone-lysine N-methyltransferase 2C (Homo sapiens, UniProt Q8NEZ4); test: Inhibition of MLL3 using core histone as substrate preincubated for 10 mins followed by addition of [3H]SAM and incubated for 60 mins; summary of the method: as §1
[15] = target: Histone-lysine N-methyltransferase 2A (Homo sapiens, UniProt Q03164); test: Inhibition of MLL1 using core histone as substrate preincubated for 10 mins followed by addition of [3H]SAM and incubated for 60 mins; summary of the method: as §1
[16] = target: Histone-lysine N-methyltransferase 2D (Homo sapiens, UniProt O14686); test: Inhibition of MLL2 using core histone as substrate preincubated for 10 mins followed by addition of [3H]SAM and incubated for 60 mins; summary of the method: as §1

Structure (SMILES) | IC50 [1] [µM] | IC50 [2] [µM] | IC50 [3] [µM] | IC50 [4] [µM] | Ki [5] [µM] | IC50 [6] [µM] | inhibition [7] [%] | inhibition [8] | inhibition [9] | inhibition [10] | inhibition [11] | inhibition [12] | IC50 [13] [µM] | IC50 [14] [µM] | IC50 [15] [µM] | IC50 [16] [µM]
CCCc1cc(C)[nH]c(=O)c1CNC(=O)c1cc(-c2ccc(N3CCN(C)CC3)nc2)cc2c1cnn2C(C)C | > 100 | > 100 | > 100 | > 100 | 0.0006 | 49 | – | – | – | – | – | – | – | – | – | –
Cc1cc(C)c(CNC(=O)c2cc(-c3ccc(N4CCN(C)CC4)nc3)cc3c2cnn3C(C)C)c(=O)[nH]1 | > 100 | > 100 | > 100 | > 100 | 0.0079 | 214 | > 90 | Active | Active | Active | Active | Active | – | – | – | –
CCCc1cc(C)[nH]c(=O)c1CNC(=O)c1cc(-c2ccnc(N3CCN(C)CC3)c2)cc2c1cnn2C(C)C | > 100 | > 100 | > 100 | > 100 | 0.0012 | 63 | – | – | – | – | – | – | > 100 | > 100 | > 100 | > 100
